Active and inactive are the calls of the source. The rule behind the calls is not given here.
Assays:
Type in all cases: cell-based
[1] = molecular target: T1, Short transient receptor potential channel 6 (Mus musculus) (UniProt Q61143); experiment: Agonist activity at mouse TRPC6 expressed in HEK293 cells co-expressing Gq11-PLCbeta fused M5 receptor assessed as increase in intracellular calcium level measured for 2.5 mins by Fluo-8-AM dye-based fluorescence assay
T1 sequence (whole entry): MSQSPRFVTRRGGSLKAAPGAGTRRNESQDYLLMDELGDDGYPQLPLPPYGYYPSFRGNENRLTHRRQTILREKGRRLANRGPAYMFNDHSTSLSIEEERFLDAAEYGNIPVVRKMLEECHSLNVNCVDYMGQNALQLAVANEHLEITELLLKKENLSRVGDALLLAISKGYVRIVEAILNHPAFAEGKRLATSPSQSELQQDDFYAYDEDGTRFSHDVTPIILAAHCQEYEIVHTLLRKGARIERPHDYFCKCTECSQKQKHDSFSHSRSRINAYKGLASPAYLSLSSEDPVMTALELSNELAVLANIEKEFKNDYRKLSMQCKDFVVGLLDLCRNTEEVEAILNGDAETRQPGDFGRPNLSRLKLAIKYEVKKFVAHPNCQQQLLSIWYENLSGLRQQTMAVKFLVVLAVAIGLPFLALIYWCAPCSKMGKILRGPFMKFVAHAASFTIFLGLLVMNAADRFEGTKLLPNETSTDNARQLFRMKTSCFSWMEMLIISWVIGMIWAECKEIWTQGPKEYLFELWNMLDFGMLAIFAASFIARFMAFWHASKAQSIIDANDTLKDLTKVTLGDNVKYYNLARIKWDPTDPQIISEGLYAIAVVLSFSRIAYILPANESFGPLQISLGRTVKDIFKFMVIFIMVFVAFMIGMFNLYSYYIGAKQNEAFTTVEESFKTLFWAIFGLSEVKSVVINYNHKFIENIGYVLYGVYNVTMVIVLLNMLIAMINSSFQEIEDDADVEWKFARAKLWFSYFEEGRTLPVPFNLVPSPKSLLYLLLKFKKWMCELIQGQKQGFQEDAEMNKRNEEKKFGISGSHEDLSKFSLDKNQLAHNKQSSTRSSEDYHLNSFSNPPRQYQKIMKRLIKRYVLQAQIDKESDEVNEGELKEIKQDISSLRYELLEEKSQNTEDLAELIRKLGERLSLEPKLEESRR

[2] = molecular target: T1, Short transient receptor potential channel 6 (Mus musculus); experiment: (§1) Agonist activity at mouse TRPC6 expressed in HEK293 cells co-expressing Gq11-PLCbeta fused M5 receptor assessed as increase in intracellular calcium level by Fluo-4-AM dye-based fluorescence assay
Outline: (§2)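 Stable HEK293 line coexpressing mouse TRPC6 and M5 receptor, held under G418 and hygromycin B. Cells are loaded with Fluo4-AM or Fluo8-AM in 2 mM Ca2+ extracellular solution at pH 7.4 with 2 mM probenecid, and read at 32 °C as ΔF/F0.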

[3] = molecular target: T2, Short transient receptor potential channel 6 (Mus musculus, UniProt Q61143); experiment: as §1; outline: as §2
T2 sequence (Q61143 whole entry): T1 sequence (whole entry)

[4] = molecular target: T3, Short transient receptor potential channel 7 (Homo sapiens) (UniProt Q9HCX4); experiment: Antagonist activity at human TRPC7 receptor expressed in HEK293 cells assessed as channel desensitization up to 30 uM in presence of 0.1 mM Ca2+ by whole cell patch-clamp method
T3 sequence (whole entry): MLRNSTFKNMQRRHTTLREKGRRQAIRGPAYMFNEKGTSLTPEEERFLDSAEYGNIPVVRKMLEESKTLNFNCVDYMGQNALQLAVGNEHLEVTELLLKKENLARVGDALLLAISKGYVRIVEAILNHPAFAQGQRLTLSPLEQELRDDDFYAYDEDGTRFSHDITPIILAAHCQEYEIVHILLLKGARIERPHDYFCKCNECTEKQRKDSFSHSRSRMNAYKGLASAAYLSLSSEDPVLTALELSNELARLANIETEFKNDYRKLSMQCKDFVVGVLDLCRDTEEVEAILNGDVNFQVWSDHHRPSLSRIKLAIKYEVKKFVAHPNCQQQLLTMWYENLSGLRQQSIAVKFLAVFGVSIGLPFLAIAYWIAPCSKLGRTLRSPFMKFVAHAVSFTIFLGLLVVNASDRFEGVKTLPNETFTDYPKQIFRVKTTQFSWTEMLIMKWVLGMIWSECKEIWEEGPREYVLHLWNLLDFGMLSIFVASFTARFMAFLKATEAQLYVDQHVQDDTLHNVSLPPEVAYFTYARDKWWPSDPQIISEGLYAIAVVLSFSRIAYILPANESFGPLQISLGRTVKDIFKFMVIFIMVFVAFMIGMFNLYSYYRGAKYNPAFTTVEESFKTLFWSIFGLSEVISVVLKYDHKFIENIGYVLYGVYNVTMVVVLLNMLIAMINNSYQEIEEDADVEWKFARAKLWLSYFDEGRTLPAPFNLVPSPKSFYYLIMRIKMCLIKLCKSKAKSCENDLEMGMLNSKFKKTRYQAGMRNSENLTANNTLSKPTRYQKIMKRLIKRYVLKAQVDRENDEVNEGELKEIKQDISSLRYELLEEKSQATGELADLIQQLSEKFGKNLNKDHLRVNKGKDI
Outline: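 Whole-cell clamp of TRPC6/M5 or TRPC7 HEK293 cells with 0.1 mM Ca2+ bath and 400 nM free Ca2+ pipette. Ramps +100 to −100 mV every 1 s. Increasing concentrations given consecutively by perfusion (TRPC6 highest 20–100 μM; TRPC7 up to 30 μM). Currents at positive and negative potentials followed for desensitization.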

CCOC(=O)N1CCC(c2cc(O)n3nc(C)c(-c4ccc(F)cc4)c3n2)CC1
Activity [1]: Dose-dependent effect | Activity [2]: Dose-dependent effect | EC50 [3]: 7.2 µM | inhibition [4]: Active

— ChEMBL document CHEMBL4014306, “Pyrazolopyrimidines as Potent Stimulators for Transient Receptor Potential Canonical 3/6/7 Channels” (J Med Chem, 2017)
